# Laboratory results reported in PubChem BioAssay.
# Unmarked numbers belong to inactive results.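 How the source made its calls, unless noted: active means growth inhibition above 25% in both replicates, a cutoff set 3 SD above the mean; inconclusive means above 25% in only one replicate; inactive means the rest.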
# Experiment: OD615 S. cerevisiae growth inhibition, permissive medium, pilot counter-assay, permissive growth control for S. cerevisiae lifespan shortening project (AID 705)
# Settings: OD615, 24 h, at 10 µM, stronger effect = higher value
# Summary of the method: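 Material: engineered DeaD yeast; compound dosing: one dose 10 µM, DMSO 0.25% final; measure: yeast growth inhibition indicated by reduced 24 h OD615; detection: OD615 turbidity read; incubation: cells pre-grown 4 h, then 24 h compound exposure, 30 °C humidified; medium: permissive synthetic complete medium with raffinose and galactose carbon sources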
row,Compound,growth inhibition
1,CCN1C(=O)c2ccccc2Sc2ccc(C(=O)NCCN3CCOCC3)cc21,-6.92%
2,COc1cccc(-n2c(Cc3cc(=O)[nH]c(=O)[nH]3)nnc2SCC(=O)Nc2ccccc2)c1,-5.92%
3,CC1CCCCN1C(=O)c1ccccc1NC(=O)c1ccco1 (stereo not given),-17.6%
4,CC1(C)CC(=O)C=C(NCCN2CCN(C(=O)Nc3ccc(Cl)c(Cl)c3)CC2)C1,13.1%
5,COc1ccccc1C(=O)Nc1nnc(-c2ccc(Cl)cc2)o1,-2.96%
6,CCOC(=O)c1cc2c(=O)n3ccccc3nc2n(C(C)C)c1=NC(=O)c1ccncc1,6.47%
7,CCOc1ccc(OCC)c(NC(=O)CN2CCC(NC(=O)c3cccc(F)c3)CC2)c1,-3.75%
8,CC(C)c1nnc(NC(=O)CCN2C(=O)c3ccccc3C2=O)s1,-11.7%
9,CCOC(=O)C1Cn2c(nc3c(c2=O)C(C)(CC)Cc2ccccc2-3)S1 (stereo not given),-4.55%
10,O=C(CCCCn1c(=O)[nH]c2ccccc2c1=O)NC1CCN(Cc2ccccc2)CC1,-14.6%
11,COCCNC(=O)C1CC(=O)N(c2ccc(F)c(Cl)c2)C1 (stereo not given),-2.14%
12,Cc1ccc2oc(=O)c3cnn(CC(=O)N4CCCCCC4)c3c2c1,-11%
13,Cc1onc(-c2ccccc2Cl)c1C(=O)N1CCCCC1C(=O)O (stereo not given),0.56%
14,Cc1c(Cl)cccc1NC(=O)CN1C(=O)CSc2ncccc21,-2.14%
15,Cc1cnc(C(=O)OCC(=O)Nc2ccc(Cl)cc2)cn1,-19%
16,Cc1cc(C)nc(N(C#N)Cc2ccccc2Cl)n1,-8.69%
17,CC(C)(C)c1nnc2sc(SCC(=O)c3cccs3)nn2c1=O,-4.01%
18,COCCNC(=O)CN(c1cc(C(F)(F)F)ccc1Cl)S(C)(=O)=O,-2.77%
19,O=C(O)Cc1ccc(NC(=O)C2CCCCC2C(=O)O)cc1 (stereo not given),-15%
20,Cn1c(=O)c2c(nc(CN3CCN(Cc4ccccc4)CC3)n2Cc2ccccc2)n(C)c1=O,-6.72%

row,Compound,growth inhibition
1,CCCCCOC(=O)Cn1c(=O)oc2ccccc21,-7.12%
2,COc1ccccc1S(=O)(=O)Cc1ccc(C(=O)NCCN(C)C)o1,-6.73%
3,COc1ccc(OC)c2c1CC(C)(C)NC2=O,0.615%
4,CCN1CCN(CCNC(=O)CS(=O)(=O)Cc2nc(-c3ccc(C)cc3)oc2C)CC1,-13.7%
5,CCN1CCN(CC(=O)Nc2cccc(C)c2C)C(=O)C1=O,-3.54%
6,O=C(O)CC1SC(=Nc2ccccc2)N(c2ccccc2)C1=O (stereo not given),-21.4%
7,O=S(=O)(NCCN1CCCC1)c1cccc2cccnc12,-4.34%
8,CCCCOC(=O)CCc1n[nH]c(=O)[nH]c1=O,-11.1%
9,COc1ccc(OC)c(S(=O)(=O)NCCc2cn3ccsc3n2)c1,-6.71%
10,c1ccc(N2CCOCC2)c(Nc2nc3ccccc3n3cnnc23)c1,-8.77%
11,COc1cc(OC)cc(C(=O)OCn2nnc3ccccc3c2=O)c1,-9.62%
12,CCn1c(C(=O)N2CCc3ccccc3C2)cc2sccc21,-11.6%
13,CC(=O)Nc1ccc(NC(=O)CCC(=O)NCCO)cc1,-10.7%
14,COCCNC(=O)c1cc2c(-c3ccc(Cl)cc3)nn(C)c2s1,3.03%
15,CCn1c(=NC(=O)CSC(C)=O)sc2cc(OC)ccc21,-22.8%
16,O=C(Cc1n[nH]c(=O)c2ccccc12)NCc1ccccn1,-3.9%
17,O=C(Nc1ccc(-c2nc3cccnc3s2)cc1)c1ccc(Br)o1,11.6%
18,CCOC(=O)Cn1c(=O)oc2cc(S(=O)(=O)Nc3cccc(C)c3)ccc21,-5.58%
19,COc1ccc(C2=NOC(C(=O)N3CCN(c4ccccc4OC)CC3)C2)cc1 (stereo not given),-7.36%
20,Cc1cccc(C)c1N1C(=O)c2ccccc2C1=O,-6.34%

# Experiment: Restrictive medium S. cerevisiae growth inhibition, OD615, pilot screen of yeast lifespan reduction project, restrictive growth control (AID 706;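 active means growth inhibition above a set limit, 3 SD over mean compound inhibition, in both replicates, cut at about 43% in these data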;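 further: modified DeaD lifespan yeast strain shifted to restrictive glucose medium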)
# Settings: OD615, 48 h, at 10 µM, stronger effect = higher value
# Summary of the method: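 material = engineered S. cerevisiae DeaD strain | medium = glucose-based CSMM-D restrictive medium | times = 4 h pre-incubation, 48 h exposure at 30 °C | technique = OD615 absorbance reading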
row,Compound,growth inhibition
1,CCN1C(=O)c2ccccc2Sc2ccc(C(=O)NCCN3CCOCC3)cc21,-7.4%
2,COc1cccc(-n2c(Cc3cc(=O)[nH]c(=O)[nH]3)nnc2SCC(=O)Nc2ccccc2)c1,-2.63%
3,CC1CCCCN1C(=O)c1ccccc1NC(=O)c1ccco1 (stereo not given),-14.8%
4,CC1(C)CC(=O)C=C(NCCN2CCN(C(=O)Nc3ccc(Cl)c(Cl)c3)CC2)C1,8.88%
5,COc1ccccc1C(=O)Nc1nnc(-c2ccc(Cl)cc2)o1,1.53%
6,CCOC(=O)c1cc2c(=O)n3ccccc3nc2n(C(C)C)c1=NC(=O)c1ccncc1,4.03%
7,CCOc1ccc(OCC)c(NC(=O)CN2CCC(NC(=O)c3cccc(F)c3)CC2)c1,-12.3%
8,CC(C)c1nnc(NC(=O)CCN2C(=O)c3ccccc3C2=O)s1,-0.03%
9,CCOC(=O)C1Cn2c(nc3c(c2=O)C(C)(CC)Cc2ccccc2-3)S1 (stereo not given),5.55%
10,O=C(CCCCn1c(=O)[nH]c2ccccc2c1=O)NC1CCN(Cc2ccccc2)CC1,-22.8%
11,COCCNC(=O)C1CC(=O)N(c2ccc(F)c(Cl)c2)C1 (stereo not given),-4%
12,Cc1ccc2oc(=O)c3cnn(CC(=O)N4CCCCCC4)c3c2c1,-0.055%
13,Cc1onc(-c2ccccc2Cl)c1C(=O)N1CCCCC1C(=O)O (stereo not given),-2.38%
14,Cc1c(Cl)cccc1NC(=O)CN1C(=O)CSc2ncccc21,-0.53%
15,Cc1cnc(C(=O)OCC(=O)Nc2ccc(Cl)cc2)cn1,-21%
16,Cc1cc(C)nc(N(C#N)Cc2ccccc2Cl)n1,4.5%
17,CC(C)(C)c1nnc2sc(SCC(=O)c3cccs3)nn2c1=O,-13.1%
18,COCCNC(=O)CN(c1cc(C(F)(F)F)ccc1Cl)S(C)(=O)=O,1.25%
19,O=C(O)Cc1ccc(NC(=O)C2CCCCC2C(=O)O)cc1 (stereo not given),-6.54%
20,Cn1c(=O)c2c(nc(CN3CCN(Cc4ccccc4)CC3)n2Cc2ccccc2)n(C)c1=O,-11.8%

row,Compound,growth inhibition
1,CCCCCOC(=O)Cn1c(=O)oc2ccccc21,4.42%
2,COc1ccccc1S(=O)(=O)Cc1ccc(C(=O)NCCN(C)C)o1,5%
3,COc1ccc(OC)c2c1CC(C)(C)NC2=O,7.13%
4,CCN1CCN(CCNC(=O)CS(=O)(=O)Cc2nc(-c3ccc(C)cc3)oc2C)CC1,-28.7%
5,CCN1CCN(CC(=O)Nc2cccc(C)c2C)C(=O)C1=O,-7.93%
6,O=C(O)CC1SC(=Nc2ccccc2)N(c2ccccc2)C1=O (stereo not given),-13.2%
7,O=S(=O)(NCCN1CCCC1)c1cccc2cccnc12,14.2%
8,CCCCOC(=O)CCc1n[nH]c(=O)[nH]c1=O,-17.6%
9,COc1ccc(OC)c(S(=O)(=O)NCCc2cn3ccsc3n2)c1,-11.5%
10,c1ccc(N2CCOCC2)c(Nc2nc3ccccc3n3cnnc23)c1,-1.25%
11,COc1cc(OC)cc(C(=O)OCn2nnc3ccccc3c2=O)c1,-4.46%
12,CCn1c(C(=O)N2CCc3ccccc3C2)cc2sccc21,-2.25%
13,CC(=O)Nc1ccc(NC(=O)CCC(=O)NCCO)cc1,-16.7%
14,COCCNC(=O)c1cc2c(-c3ccc(Cl)cc3)nn(C)c2s1,8.65%
15,CCn1c(=NC(=O)CSC(C)=O)sc2cc(OC)ccc21,7.25%
16,O=C(Cc1n[nH]c(=O)c2ccccc12)NCc1ccccn1,-19.5%
17,O=C(Nc1ccc(-c2nc3cccnc3s2)cc1)c1ccc(Br)o1,19.6%
18,CCOC(=O)Cn1c(=O)oc2cc(S(=O)(=O)Nc3cccc(C)c3)ccc21,-22.1%
19,COc1ccc(C2=NOC(C(=O)N3CCN(c4ccccc4OC)CC3)C2)cc1 (stereo not given),0.135%
20,Cc1cccc(C)c1N1C(=O)c2ccccc2C1=O,-3.44%
